Measured values: article PMC6771164 (Hepatology Communications, 2019)

Key:
[1] = system: woodchuck hepatitis virus (WHV); test: Efficacy study in WHV-positive woodchucks; assay type: in vivo
Method in brief: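 Adult chronically WHV-infected woodchucks of both sexes (serum WHV DNA, WHsAg and WHeAg positive; anti-WHs and anti-WHe negative) stratified into four groups, n = 5. Daily oral nucleoside analogue (0.1 mg/kg/day) or PBS vehicle in diet for 4 weeks. Then 12 weeks adding weekly oral TLR7 agonist (5.0–30.0 mg/kg/week) or carboxymethyl cellulose/tween-80 vehicle. Then 4 weeks daily drug only, followed to week 36. Serum WHsAg and anti-WHs by enzyme immunoassay. WHeAg and anti-WHe by cross-reactive ELISA OD.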

serum IP-10, IL-6, TNF-α = test: Mouse PD study: serum cytokines after single oral dose; assay type: in vivo, C57BL/6 mice; conditions: serum at 3 hours
Method in brief: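 Female C57BL/6 mice, 7-8 weeks old, given a single oral dose of test compound at 0.3, 3, 30 or 300 mg/kg. Bled at 3 hours. Serum IP-10, IL-6 and TNF-α quantified as pg/mL, reported as mean ± SD.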

OAS1 transcript in blood = conditions: woodchuck model; cited from earlier work
[2] = mice; cited from earlier work
[3] = cited from earlier work
[4] = cited from earlier work; remark: listed apart in the source

| Structure (SMILES) | woodchucks with recrudescence of WHV replication after drug withdrawal ([1]; Group 1) | animals with undetectable serum WHeAg during the study ([1]; Group 1, n = 5) | animals with undetectable serum WHsAg during the study ([1]; Group 1, n = 5) | elicitation of anti-WHs antibodies ([1]; monotherapy (Groups 1 and 2)) | serum IL-6 level relative to APR002 (serum IP-10, IL-6, TNF-α; high oral doses) | serum TNF-α level relative to APR002 (serum IP-10, IL-6, TNF-α; high oral doses) | slope of serum IP-10 dose response (serum IP-10, IL-6, TNF-α; single oral dose 0.3-300 mg/kg) | fold change in blood OAS1 (OAS1 transcript in blood) | volume of distribution [2] | clearance in human liver microsomes [3] | clearance in mouse liver microsomes [4] |
| --- | --- | --- | --- | --- | --- | --- | --- | --- | --- | --- | --- |
| C=C1[C@H](CO)[C@@H](O)C[C@@H]1n1cnc2c(=O)[nH]c(N)nc21 [ETV, entecavir] | all five | five | four | did not occur in any animal | – | – | – | – | – | – | – |
| CCCCOc1nc(N)c2c(n1)N(Cc1cccc(CN3CCCC3)c1)CC(=O)N2 [GS-9620] | – | – | – | – | > 6 fold | > 4 fold | 2.8 | 5 fold | high volume of distribution | fast clearance | fast clearance |
